“And” between values parts separate entries of the source, which are not always exact repeats. Identical values can stand only once. The source made the active and inactive calls.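 How the source made its calls: active means inhibition of phage lysis above 30%; inactive means the rest.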
Tested on: not listed separately
Assay: inhibition of K1F phage lysis of E. coli UTI89, confirmation, bacterial capsule biogenesis project, UTI89 strain, A600 absorbance, round 2 (AID 602408)
Conditions: E. coli UTI89 K1 capsule, phage lysis, A600; at 100 µM (top of the series)
Outline: (§1)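 Test system: E. coli K1 UTI89 cells. Dosing: compound with 1% DMSO final in well. Incubation: 1.5 h shaking compound pre-incubation, 2 h phage exposure, 37 °C. Detection: OD600 absorbance. Evaluation: phage lysis by OD600, pre-phage OD600 for growth effects. Replicates: duplicates.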

SMILES	inhibition of phage lysis
COc1ccc2nc(NC(=O)c3ccco3)sc2c1	0.81% (inactive)
O=C(Nc1cc(-c2ccc(OCCCC(F)(F)F)cc2)sc1C(=O)O)c1cc(Br)c(Br)o1	12.2% (inactive)
O=C(NC1CCNCC1)c1ccc2ncsc2c1	-6.19% (inactive)
O=C(NCCc1ccncc1)c1ccc2ncsc2c1	8.25% (inactive)
O=C(Nc1ncccc1O)c1ccc2ncsc2c1	0.85% (inactive)
COc1ccc2nc(NC(=O)c3cccs3)sc2c1	24% (inactive)
O=C(Nc1ccncc1)c1ccc2ncsc2c1	17.9% (inactive)
COc1cc2sc(NC(=O)c3ccc(Br)s3)nc2cc1F	-6.05% (inactive)
O=C(NCc1ccncc1)c1ccc2ncsc2c1	-2.06% (inactive)

Tested on: E. coli UTI89 K1 capsule, phage lysis, A600
Assay: as above
Conditions: not given
Outline: as §1

SMILES	IC50
O=C(O)c1sc(-c2ccc(OCC(F)(F)F)cc2)cc1NC(=O)c1c(F)cccc1F	2.86 µM
CCOc1ccc(-c2cc(NC(=O)c3c(F)cccc3F)c(C(=O)O)s2)cc1	2.8 µM and 3.73 µM
O=C(Nc1ccnc(F)c1)c1ccc2ncsc2c1	4.62 µM
O=C(Nc1cc(-c2ccc(OCCCC(F)(F)F)cc2)sc1C(=O)O)c1cc(Br)c(Br)o1	32.2 µM
O=C(Nc1ccncc1F)c1ccc2ncsc2c1	18.6 µM
CCCc1ccc(-c2cc(NC(=O)c3cc(Br)c(Br)o3)c(C(=O)O)s2)cc1	6.78 µM
CCCCOc1ccc(-c2cc(NC(=O)c3cc(Br)c(Br)o3)c(C(=O)O)s2)cc1	23.3 µM
CC(C)(C)c1ccc(-c2cc(NC(=O)c3cccc(F)c3)c(C(=O)O)s2)cc1	9.72 µM
O=C(O)c1sc(-c2ccc(OCCCC(F)(F)F)cc2)cc1NC(=O)c1c(F)cc(F)cc1F	5.53 µM
CCCCOc1ccc(-c2cc(NC(=O)c3ccc(Br)o3)c(C(=O)O)s2)cc1	0.85 µM
CCOc1ccc(-c2cc(NC(=O)c3ccc(Br)s3)c(C(=O)O)s2)cc1	13.9 µM
O=C(Nc1ccnc(Br)c1)c1ccc2ncsc2c1	4.26 µM
O=C(O)c1sc(-c2ccc(C(F)(F)F)cc2)cc1NC(=O)c1c(F)cccc1F	20.9 µM
O=C(Nc1cc(-c2ccccc2)sc1C(=O)O)c1cccc(Cl)c1	85.5 µM
COc1ccc(-c2cc(NC(=O)c3ccc(Br)o3)c(C(=O)O)s2)cc1	8.75 µM
O=C(Nc1ccncc1)c1ccc2ncsc2c1	1.05 µM
CCOc1ccc2nc(NC(=O)c3ccc(Br)s3)sc2c1	5.06 µM
O=C(ONc1ccc(N=NC(=O)c2ccccc2O)cc1)c1ccccc1	2.01 µM
CCOc1ccc(-c2cc(NC(=O)c3c(F)cc(F)cc3F)c(C(=O)O)s2)cc1	20 µM
O=C(Nc1cc(-c2ccc(OCCC(F)(F)F)cc2)sc1C(=O)O)c1ccc(Br)o1	0.84 µM

SMILES	IC50
O=C(O)c1sc(-c2ccc(OC(F)(F)F)cc2)cc1NC(=O)c1c(F)cccc1F	9.77 µM
CC1=NN2C(=N)/C(=C\c3ccc(SCc4ccco4)o3)C(=O)N=C2S1	37.9 µM
CCCCOc1ccc(-c2cc(NC(=O)c3c(F)cc(F)cc3F)c(C(=O)O)s2)cc1	6.39 µM
O=C(NCc1cc([N+](=O)[O-])ccc1O)c1cccnc1Sc1ccccc1Cl	14.8 µM
COc1cc(NC(=O)c2ccc3ncsc3c2)ccn1	7.75 µM
O=C(O)c1sc(-c2ccc(OCCC(F)(F)F)cc2)cc1NC(=O)c1c(F)cccc1F	0.84 µM
CC(C)(C)c1ccc(-c2cc(NC(=O)c3c(F)cccc3F)c(C(=O)O)s2)cc1	6.99 µM
O=C(Nc1cc(-c2ccc(OC(F)(F)F)cc2)sc1C(=O)O)c1ccc(Br)o1	4.6 µM
CCOc1ccc(-c2cc(NC(=O)c3c(F)cccc3C(F)(F)F)c(C(=O)O)s2)cc1	52.6 µM
CC(C)c1ccc(-c2cc(NC(=O)c3cc4ccccc4o3)c(C(=O)O)s2)cc1	23.6 µM
CCCc1ccc(-c2cc(NC(=O)c3c(F)cc(F)cc3F)c(C(=O)O)s2)cc1	15.9 µM
Cc1ccc(-c2cc(NC(=O)c3cccc(F)c3)c(C(=O)O)s2)cc1	44.5 µM
O=C(O)c1sc(-c2ccc(OCCC(F)(F)F)cc2)cc1NC(=O)c1c(F)cc(F)cc1F	3.11 µM
O=C(Nc1cc(-c2ccccc2)sc1C(=O)O)c1ccc2c(c1)OCCO2	89.1 µM
CCCc1ccc(-c2cc(NC(=O)c3c(F)cccc3F)c(C(=O)O)s2)cc1	2.63 µM
[N-]=[N+]=NCCOc1ccc(-c2cc(NC(=O)c3c(F)cccc3F)c(C(=O)O)s2)cc1	17.5 µM
CC(C)c1ccc(-c2cc(NC(=O)c3c(F)cccc3F)c(C(=O)O)s2)cc1	5.88 µM
CCOc1ccc(-c2cc(NC(=O)c3ccc(Br)o3)c(C(=O)O)s2)cc1	4.85 µM
CCCCOc1ccc(-c2cc(NC(=O)c3c(F)cccc3F)c(C(=O)O)s2)cc1	< 0.78 µM
O=C(Nc1cc(-c2ccc(C(F)(F)F)cc2)sc1C(=O)O)c1ccc(Br)o1	9.74 µM

SMILES	IC50
O=C(Nc1cc(-c2ccccc2)sc1C(=O)O)c1cccs1	68.1 µM
O=C(Nc1cc(-c2ccc(OCC(F)(F)F)cc2)sc1C(=O)O)c1ccc(Br)o1	4.9 µM
Cc1ccc(-c2cc(NC(=O)c3c(F)cccc3F)c(C(=O)O)s2)cc1	21.3 µM
CC1(C(=O)O)CCC(C(=O)Nc2ccc3ccccc3c2)C1(C)C (configuration not stated)	43.9 µM
CCCc1ccc(-c2cc(NC(=O)c3ccc(Br)o3)c(C(=O)O)s2)cc1	1.43 µM
O=C(O)c1sc(-c2ccc(OCCCC(F)(F)F)cc2)cc1NC(=O)c1c(F)cccc1F	10.3 µM
CCCOc1ccc(-c2cc(NC(=O)c3c(F)cc(F)cc3F)c(C(=O)O)s2)cc1	8.06 µM
CC(C)c1ccc(-c2cc(NC(=O)c3cccc(F)c3)c(C(=O)O)s2)cc1	18.4 µM
CCOc1ccc(-c2cc(NC(=O)c3cccc(Cl)c3)c(C(=O)O)s2)cc1	64.9 µM
O=C(Nc1ccnc(Cl)c1)c1ccc2ncsc2c1	2.57 µM
Cc1ccc(-c2cc(NC(=O)c3ccc(Br)o3)c(C(=O)O)s2)cc1	11.3 µM
O=C(Nc1cc(-c2ccccc2)sc1C(=O)O)c1ccc(Br)o1	42.2 µM
CCOc1ccc(-c2cc(NC(=O)c3ccc(OC)c(OC)c3)c(C(=O)O)s2)cc1	59.9 µM
CCOc1ccc(-c2cc(NC(=O)c3cccc(F)c3)c(C(=O)O)s2)cc1	20.1 µM
CC(C)c1ccc(-c2cc(NC(=O)c3ccc(Br)o3)c(C(=O)O)s2)cc1	2.81 µM
O=C(Nc1cc(-c2ccc(OCCCC(F)(F)F)cc2)sc1C(=O)O)c1ccc(Br)o1	1.78 µM
COc1ccc2nc(NC(=O)c3ccc(Br)s3)sc2c1	2.33 µM
O=C(O)c1sc(-c2ccc(OCC(F)(F)F)cc2)cc1NC(=O)c1c(F)cc(F)cc1F	94.9 µM
